Assays:
[1] = biological target: T1, Muscarinic acetylcholine receptor M2 (Homo sapiens, UniProt P08172); assay: Inhibition of [3H]NMS binding to human muscarinic acetylcholine receptor M2 expressed in CHO cells; type: cell-based
T1 sequence (P08172 whole entry): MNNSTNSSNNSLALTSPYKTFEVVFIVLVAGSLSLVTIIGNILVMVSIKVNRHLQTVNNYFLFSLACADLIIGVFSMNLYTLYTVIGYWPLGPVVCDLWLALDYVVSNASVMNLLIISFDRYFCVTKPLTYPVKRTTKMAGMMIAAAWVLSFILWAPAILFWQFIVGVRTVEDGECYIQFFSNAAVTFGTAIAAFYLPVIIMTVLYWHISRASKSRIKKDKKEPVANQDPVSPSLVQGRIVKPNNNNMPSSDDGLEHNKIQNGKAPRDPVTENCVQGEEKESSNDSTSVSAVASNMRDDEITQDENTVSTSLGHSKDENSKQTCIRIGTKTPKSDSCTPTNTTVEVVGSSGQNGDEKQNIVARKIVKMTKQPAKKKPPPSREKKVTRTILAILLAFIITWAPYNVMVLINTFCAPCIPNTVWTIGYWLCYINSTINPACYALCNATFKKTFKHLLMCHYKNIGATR
In short: (§1)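 Competition binding against [3H]-NMS on membranes from CHO cells expressing cloned human m2 or m3 receptors. Affinity is taken from inhibition of specific binding, as the mean of two or more independent assays.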

Canis familiaris [2] = assay: Metacholine provocation test was conducted 4 hr after oral administration (1 mg/kg) in anesthetized dogs. The bronchodilatory activity is expressed as shifts; type: functional, Canis lupus familiaris
Canis familiaris [3] = organism: Canis familiaris; assay: In vitro metabolic stability in dog hepatic microsomes (1 mg protein/mL), expressed as the percent remaining after 30 min of incubation at […].; type: functional; settings: Canis lupus familiaris, Liver, 37 °C
In short: (§2)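 Test compound at 10 µM incubated 30 min at 37 °C with dog or human hepatic microsomes (1 mg protein/mL). Read-out is percent of parent remaining. More than 2 determinations.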

[4] = biological target: T2, Muscarinic acetylcholine receptor M3 (Homo sapiens, UniProt P20309); assay: Ability to inhibit binding of [3H]NMS was determined by receptor binding assay using membranes from chinese hamster ovary (CHO) cells expressing cloned Muscarinic acetylcholine receptor M3; type: cell membranes
In short: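 Radioligand displacement of [3H]-NMS specific binding on membranes prepared from CHO cells transfected with cloned human m3 receptor. Affinity was derived from inhibition of specific binding. Each value is the mean of two or more independent assays.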

Homo sapiens [5] = organism: Homo sapiens; assay: In vitro metabolic stability in human hepatic microsomes (1 mg protein/mL), expressed as the percent remaining after 30 min of incubation at […].; type: functional; settings: Liver, 37 °C; in short: as §2
[6] = biological target: T2, Muscarinic acetylcholine receptor M3; assay: Inhibition of [3H]NMS binding to human muscarinic acetylcholine receptor M3 expressed in CHO cells; type: cell-based; in short: as §1
Homo sapiens [7] = organism: Homo sapiens; assay: In vitro metabolic stability in human hepatic microsomes (1 mg protein/mL) was reported as the percent remaining after 30 min of incubation […]; type: functional; settings: Liver; in short: as §2

T2 sequence (P20309 whole entry): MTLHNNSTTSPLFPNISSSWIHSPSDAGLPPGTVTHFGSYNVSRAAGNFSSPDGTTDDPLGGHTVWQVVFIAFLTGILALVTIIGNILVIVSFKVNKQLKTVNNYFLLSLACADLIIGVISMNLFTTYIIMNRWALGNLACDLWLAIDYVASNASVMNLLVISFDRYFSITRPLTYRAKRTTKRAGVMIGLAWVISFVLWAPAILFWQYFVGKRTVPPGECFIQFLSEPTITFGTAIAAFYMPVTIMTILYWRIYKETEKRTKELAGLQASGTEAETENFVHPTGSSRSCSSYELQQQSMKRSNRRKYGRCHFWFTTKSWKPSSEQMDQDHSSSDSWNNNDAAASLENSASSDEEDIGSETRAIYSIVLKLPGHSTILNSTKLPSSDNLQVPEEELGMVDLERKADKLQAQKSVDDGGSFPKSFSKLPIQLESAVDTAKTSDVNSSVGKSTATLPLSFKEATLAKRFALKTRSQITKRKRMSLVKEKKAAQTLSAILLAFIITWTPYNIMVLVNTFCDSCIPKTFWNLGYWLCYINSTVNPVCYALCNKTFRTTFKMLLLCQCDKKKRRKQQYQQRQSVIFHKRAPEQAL

SMILES | Ki [1] [µM] | Activity (Canis familiaris [2]) | Metabolic stability (Canis familiaris [3]) [%] | Ki [4] [µM] | Metabolic stability (Homo sapiens [5]) [%] | Ki [6] [µM] | Metabolic stability (Homo sapiens [7]) [%]
Cc1cccc(CN2CCC(NC(=O)[C@](O)(c3ccccc3)[C@@H]3CCC(F)(F)C3)CC2)c1 | 0.31 | 25 | 32 | 0.002 | 55 |  | 
Nc1ccc(CN2CCC(NC(=O)[C@](O)(c3ccccc3)[C@@H]3CCC(F)(F)C3)CC2)cc1F | 0.31 |  | 78 |  | 78 | 0.0061 | 
CC(C)=CCCN1CCC(NC(=O)[C@](O)(c2ccccc2)[C@@H]2CCC(F)(F)C2)CC1 | 2 | 4.2 | 70 |  | 68 | 0.0062 | 
O=C(NC1CCN(Cc2cccnc2)CC1)C(O)(c1ccccc1)C1CCCC1 (centres undefined) | 4.6 |  |  |  |  | 0.1 | 
O=C(NC1CCN(CC2CCCCC2)CC1)[C@](O)(c1ccccc1)[C@@H]1CCC(F)(F)C1 | 21 | 2.3 | 70 |  | 86 | 0.018 | 
Nc1ccc(CN2CCC(NC(=O)[C@](O)(c3ccccc3)[C@@H]3CCC(F)(F)C3)CC2)cc1 | 0.22 | 43 | 89 |  | 88 | 0.0078 | 
Cc1cccc(CN2CCC(NC(=O)C(O)(c3ccccc3)C3CCCC3)CC2)c1 (centres undefined) | 0.07 |  |  |  |  | 0.0023 | 
O=C(NC1CCN(Cc2ccsc2)CC1)C(O)(c1ccccc1)C1CCCC1 (centres undefined) | 0.079 |  |  |  |  | 0.0036 | 
CC(C)=CCCN1CCC(NC(=O)[C@](O)(c2ccccc2)C2CCCC2)CC1 | 0.49 | 5.2 | 31 |  | 54 |  | 
CC(C)=CCCN1CCC(NC(=O)[C@](O)(c2ccccc2)[C@H]2CC[C@H](F)C2)CC1 | 1.3 |  | 60 |  | 66 | 0.019 | 
O=C(NC1CCN(Cc2cccc(O)c2)CC1)[C@](O)(c1ccccc1)[C@@H]1CCC(F)(F)C1 | 0.037 |  | 73 |  | 56 | 0.0054 | 
O=C(NC1CCN(Cc2ccccn2)CC1)C(O)(c1ccccc1)C1CCCC1 (centres undefined) | 0.32 |  |  |  |  | 0.014 | 
NCc1cccc(CN2CCC(NC(=O)[C@](O)(c3ccccc3)[C@@H]3CCC(F)(F)C3)CC2)c1 | 3.4 |  | 77 |  | 80 | 0.021 | 
O=C(NC1CCN(Cc2ccccc2)CC1)[C@](O)(c1ccccc1)[C@@H]1CCC(F)(F)C1 | 0.26 |  | 45 |  | 47 | 0.0038 | 
O=C(NC1CCN(CC2CCCCCC2)CC1)C(O)(c1ccccc1)C1CCCC1 (centres undefined) | 3.1 |  |  |  |  | 0.012 | 
Cc1cccc(CN2CCC(NC(=O)[C@](O)(c3ccccc3)[C@@H]3CCC(F)(F)C3)CC2)n1 |  |  | 24 |  | 52 |  | 
CC(C)=CCCN1CCC(NC(=O)[C@](O)(c2ccccc2)[C@H]2CC[C@@H](F)C2)CC1 | 2.3 |  | 64 |  | 75 | 0.011 | 
O=C(NC1CCN(Cc2ccoc2)CC1)C(O)(c1ccccc1)C1CCCC1 (centres undefined) | 1.8 |  |  |  |  | 0.05 | 
COc1cccc(CN2CCC(NC(=O)[C@](O)(c3ccccc3)[C@@H]3CCC(F)(F)C3)CC2)c1 |  |  | 53 |  | 46 |  | 
O=C(NC1CCN(CC2CCCC2)CC1)C(O)(c1ccccc1)C1CCCC1 (centres undefined) | 14 |  |  |  |  | 0.27 | 

SMILES | Ki [1] [µM] | Activity (Canis familiaris [2]) | Metabolic stability (Canis familiaris [3]) [%] | Ki [4] [µM] | Metabolic stability (Homo sapiens [5]) [%] | Ki [6] [µM] | Metabolic stability (Homo sapiens [7]) [%]
O=C(NC1CCN(Cc2cccc(F)c2)CC1)[C@](O)(c1ccccc1)[C@@H]1CCC(F)(F)C1 | 0.48 |  | 23 |  |  | 0.0031 | 52
Cc1ccccc1CN1CCC(NC(=O)C(O)(c2ccccc2)C2CCCC2)CC1 (centres undefined) | 37 |  |  |  |  | 0.22 | 
O=C(NC1CCN(Cc2ccncc2)CC1)C(O)(c1ccccc1)C1CCCC1 (centres undefined) | 6.4 |  |  |  |  | 0.19 | 
O=C(NC1CCN(Cc2ccccn2)CC1)[C@](O)(c1ccccc1)[C@@H]1CCC(F)(F)C1 | 2.4 |  | 45 |  | 60 | 0.013 | 
Nc1ccc(CN2CCC(NC(=O)[C@](O)(c3ccccc3)[C@@H]3CCC(F)(F)C3)CC2)nc1 | 0.93 |  |  |  |  | 0.015 | 
Nc1cccc(CN2CCC(NC(=O)[C@](O)(c3ccccc3)[C@@H]3CCC(F)(F)C3)CC2)c1 | 0.33 |  | 88 |  | 90 | 0.0069 | 
O=C(NC1CCN(Cc2cccc(CO)c2)CC1)[C@](O)(c1ccccc1)[C@@H]1CCC(F)(F)C1 | 6.9 | 3.1 | 73 |  | 34 |  | 
O=C(NC1CCN(Cc2ccccc2)CC1)C(O)(c1ccccc1)C1CCCC1 (centres undefined) | 0.03 |  |  |  |  |  | 
Cc1cc(CN2CCC(NC(=O)C(O)(c3ccccc3)C3CCCC3)CC2)cs1 (centres undefined) | 0.024 |  |  |  |  | 0.0035 | 
Cc1ccc(CN2CCC(NC(=O)C(O)(c3ccccc3)C3CCCC3)CC2)cc1 (centres undefined) | 0.022 |  |  |  |  | 0.0064 | 
COc1cccc(CN2CCC(NC(=O)C(O)(c3ccccc3)C3CCCC3)CC2)c1 (centres undefined) | 0.27 |  |  |  |  | 0.0059 | 
O=C(NC1CCN(CC2CCCCCC2)CC1)[C@](O)(c1ccccc1)[C@@H]1CCC(F)(F)C1 | 17 |  |  | 0.028 |  |  | 
O=C(NC1CCN(Cc2ccsc2)CC1)[C@](O)(c1ccccc1)[C@@H]1CCC(F)(F)C1 |  |  | 37 |  | 35 |  | 
Nc1cccc(CN2CCC(NC(=O)[C@](O)(c3ccccc3)[C@@H]3CCC(F)(F)C3)CC2)n1 | 0.53 | >64 | 84 |  | 80 | 0.0028 | 
Cc1cccc(CN2CCC(NC(=O)C(O)(c3ccccc3)C3CCCC3)CC2)n1 (centres undefined) | 2.4 |  |  |  |  | 0.011 | 
O=C(NC1CCN(CC2CCCCC2)CC1)C(O)(c1ccccc1)C1CCCC1 (centres undefined) | 3.3 |  |  |  |  | 0.017 | 
CC(C)=CCCN1CCC(NC(=O)[C@](O)(c2ccccc2)[C@H]2CCC(F)(F)C2)CC1 | 1.4 |  | 77 |  | 75 | 0.016 | 
CC(C)=CCCN1CCC(NC(=O)[C@](O)(c2ccccc2)[C@H]2CC[C@H](O)C2)CC1 | 2.3 | 2.9 | 75 |  | 76 | 0.018 | 
O=C(NC1CCN(CC2CCCCCCC2)CC1)C(O)(c1ccccc1)C1CCCC1 (centres undefined) | 9.4 |  |  |  |  | 0.093 | 
